Increase in footpad thickness, PFC and LD50 data for 7 compounds are collected here from ChEMBL document CHEMBL1121366, “Synthesis and immunological activity of 5,6,6a,8,9,11a-hexahydronaphth[1',2':4,5]imidazo[2,1-b]thiazoles and 5,6,6a,9,10,11a-hexahydroanaphth[2',1':4,5]imidazo[2,1-b]thiazoles” (J Med Chem, 1980).

Series [1] deals with Mus musculus. As to the kind of experiment: Tested for increase in foot-pad thickness (mm) by its effect on cellular immune response in mice against sheep red blood cells by the DHR method in experiment 12 at dose 3 mg/kg. The format is functional. Summed up:
(§1)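 Delayed-type hypersensitivity was run in male CDF1 (Balb/c × DBA/2Cr) mice, 8-10 weeks old, groups of four. Mice were sensitized with 1 × 10^8 SRBC in PBS into one hind footpad, with sc inguinal dosing in saline or in 1% Me2SO-saline. Four days later the opposite footpad was challenged with 1 × 10^8 SRBC. The read-out was the gauge-measured increase in thickness from just before to 24 h after challenge, as mean ± SE (n = 4).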

Series [2] has as its system Mus musculus. As to the kind of experiment: Effect on humoral immune response in mice against sheep red blood cells by the plaque-forming cell (PFC/10e6 spleen cells) method in experiment 3 at dose 12 mg/kg. Type of series: functional. In short, it runs like this: (§2)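 Male ICR mice, 8-10 weeks old, groups of four, were immunized iv with 1 × 10^8 SRBC in PBS. After 24 h they received a single sc inguinal dose in saline, or as a suspension in saline with 1% Me2SO. Splenic hemolytic plaque-forming cells were counted 4 days later by Cunningham's method. Values are the mean of four ± SE, with a paired t test against the control.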

The subject of series [3] is Mus musculus. As to the kind of experiment: Tested for increase in foot-pad thickness (mm) by its effect on cellular immune response in mice against sheep red blood cells by DHR method in experiment 12 at dose 12 mg/kg. The format is functional. Summed up: as §1
Series [4] concerns Mus musculus. As to the kind of experiment: Effect on humoral immune response in mice against sheep red blood cells by the plaque-forming cell (PFC/10e6 spleen cells) method in experiment 3 at dose 3 mg/kg. Type of series: functional. In short, it runs like this: as §2
The subject of series [5] is Mus musculus. As to the kind of experiment: Effect on humoral immune response in mice against sheep red blood cells by the plaque-forming cell (PFC/10e6 spleen cells) method in experiment 5 at dose 3 mg/kg. The format is functional. In short, it runs like this:
(§3)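 Male CDF1 (Balb/c × DBA/2Cr) mice, 8-10 weeks old, groups of four, were immunized iv with 1 × 10^8 SRBC in PBS. After 24 h they received a single sc inguinal dose in saline, or as a suspension in saline with 1% Me2SO. Spleens were taken 4 days later and hemolytic plaque-forming cells counted by Cunningham's method. Values are the mean of four mice ± SE, with a paired Student's t test against the control.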

Series [6] relates to Mus musculus. As to the kind of experiment: Tested for increase in foot-pad thickness (mm) by its effect on cellular immune response in mice against sheep red blood cells by DHR method in experiment 14 at dose 12 mg/kg. Type of series: functional. Summed up:
as §1

The test system of series [7] is Mus musculus. As to the kind of experiment: Tested for increase in foot-pad thickness (mm) by its effect on cellular immune response in mice against sheep red blood cells by the DHR method in experiment 14 at dose 3 mg/kg. Type of series: functional. In short, it runs like this: as §1
Series [8] has as its system Mus musculus. As to the kind of experiment: Effect on humoral immune response in mice against sheep red blood cells by the plaque-forming cell (PFC/10e6 spleen cells) method in experiment 5 at dose 12 mg/kg. The format is functional. In short, it runs like this:
as §3

Series [9] relates to Mus musculus. As to the kind of experiment: Effect on humoral immune response in mice against sheep red blood cells by the plaque-forming cell (PFC/10e 6 spleen cells) method in experiment 1 at dose 3 mg/kg. The format is functional. In short, it runs like this: as §3
For series [10], the system named is Mus musculus. As to the kind of experiment: Tested for increase in foot-pad thickness (mm) by its effect on cellular immune response in mice against sheep red blood cells by DHR method in experiment 10 at dose 12 mg/kg. Type of series: functional. In short, it runs like this: (§4)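 Male ICR mice, 8-10 weeks old, groups of four, were sensitized with 1 × 10^8 SRBC in PBS into one hind footpad and dosed sc in the inguinal region, in saline or in saline with 1% Me2SO. Four days later the other footpad was challenged with 1 × 10^8 SRBC. Foot thickness was gauged just before and 24 h after challenge, and the increase was reported as mean of four ± SE.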

For series [11], the system named is Mus musculus. As to the kind of experiment: (§5) Acute lethal dose was determined in mice upon intravenous administration. The format is ADME, organism-based. The following applies: in vivo. In short, it runs like this:
(§6)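 Male mice, 8–10 weeks old, CDF1 (Balb/c × DBA/2Cr). Groups of six dosed once, either iv or sc. Three to five dose levels were chosen from 400, 300, 150, 80, 40, 20 and 10 mg/kg. LD50 was calculated by the Litchfield–Wilcoxon method. Vehicle was saline or saline with 1% Me2SO, depending on compound.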

Series [12] relates to Mus musculus. As to the kind of experiment: Effect on humoral immune response in mice against sheep red blood cells by the plaque-forming cell (PFC/10e 6 spleen cells) method in experiment 1 at dose 12 mg/kg. Type of series: functional. Summed up: as §3
Series [13] concerns Mus musculus. As to the kind of experiment: (§7) Acute lethal dose was determined in mice upon subcutaneous administration. To be noted: in vivo, sc. The format is ADME, organism-based. Summed up: as §6
In series [14] the test system is Mus musculus. As to the kind of experiment: Tested for increase in foot-pad thickness (mm) by its effect on cellular immune response in mice against sheep red blood cells by the DHR method in experiment 10 at dose 3 mg/kg. Type of series: functional. In short, it runs like this: as §4
In series [15] the test system is Mus musculus. Briefly: Effect on humoral immune response in mice against sheep red blood cells by the plaque-forming cell (PFC/10e6 spleen cells) method in experiment 7 at dose 12 mg/kg. Type of series: functional. In short, it runs like this: (§8)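 Male mice, 8–10 weeks old, CDF1 (Balb/c × DBA/2Cr) in experiment 7. Groups of four were immunized iv with 1 × 10^8 SRBC in PBS. After 24 h, compound was given sc in the inguinal region in saline or saline/1% Me2SO. Four days later, splenic hemolytic plaque-forming cells were counted by the Cunningham method and expressed per 10^6 spleen cells. Values are the mean of four mice ± SE.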

For series [16], the system named is Mus musculus. Briefly: Tested for increase in foot-pad thickness (mm) by its effect on cellular immune response in mice against sheep red blood cells by the DHR method in experiment 16 at dose 3 mg/kg. Type of series: functional. In short, it runs like this: (§9)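 Male mice, 8–10 weeks old, ICR strain. Groups of four were sensitized with 1 × 10^8 SRBC in PBS into one hind footpad, with compound given sc in the inguinal region in saline or saline/1% Me2SO. Four days later, 1 × 10^8 SRBC were injected into the other hind footpad. Foot thickness was measured with a dial gauge just before and 24 h after this challenge, and the increase was taken as the difference. Values are the mean of four mice ± SE.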

Series [17] concerns Mus musculus. Briefly: Effect on humoral immune response in mice against sheep red blood cells by the plaque-forming cell (PFC/10e6 spleen cells) method in experiment 7 at dose 3 mg/kg. Type of series: functional. In short, it runs like this:
as §8

The test system of series [18] is Mus musculus. Briefly: Tested for increase in foot-pad thickness (mm) by its effect on cellular immune response in mice against sheep red blood cells by DHR method in experiment 16 at dose 12 mg/kg. The format is functional. Summed up:
as §9

Series [19] relates to Mus musculus. As to the kind of experiment: Effect on humoral immune response in mice against sheep red blood cells by the plaque-forming cell (PFC/10e6 spleen cells) method in experiment 8 at dose 12 mg/kg. Type of series: functional. Summed up:
as §3

Series [20] deals with Mus musculus. Briefly: Effect on humoral immune response in mice against sheep red blood cells by the plaque-forming cell (PFC/10e6 spleen cells) method in experiment 6 at dose 12 mg/kg. The format is functional. In short, it runs like this: as §3
Series [21] deals with Mus musculus. Briefly: Effect on humoral immune response in mice against sheep red blood cells by the plaque-forming cell (PFC/10e6 spleen cells) method in experiment 4 at dose 3 mg/kg. The format is functional. Summed up:
as §3

Series [22] is described as follows: as §5. Type of series: ADME, organism-based. The following applies: mouse, in vivo. In short, it runs like this:
as §6

The nature of series [23]: as §7. Type of series: ADME, organism-based. To be noted: mouse, in vivo, sc. Summed up: as §6
In series [24] the test system is Mus musculus. Briefly: Tested increase in foot-pad thickness (mm) by its effect on cellular immune response in mice against sheep red blood cells by the DHR method in experiment 16 at dose 3 mg/kg. The format is functional. Summed up: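 Male ICR mice, 8–10 weeks old, groups of four. Sensitized with SRBC (1 × 10^8) in PBS injected into one hind footpad; compound given sc in the inguinal region in saline or in saline with 1% Me2SO. Four days later the other hind footpad was challenged with SRBC (1 × 10^8). Dial gauge read just before and 24 h after challenge. Value is the mean increase ± SE.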

The test system of series [25] is Mus musculus. As to the kind of experiment: Effect on humoral immune response in mice against sheep red blood cells by the plaque-forming cell (PFC/10e6 spleen cells) method in experiment 6 at dose 3 mg/kg. The format is functional. In short, it runs like this:
as §3

In series [26] the test system is Mus musculus. Briefly: Effect on humoral immune response in mice against sheep red blood cells by the plaque-forming cell (PFC/10e6 spleen cells) method in experiment 4 at dose 12 mg/kg. Type of series: functional. In short, it runs like this:
as §3

For series [27], the system named is Mus musculus. Briefly: Effect on humoral immune response in mice against sheep red blood cells by the plaque-forming cell (PFC/10e6 spleen cells) method in experiment 8 at dose 3 mg/kg. Type of series: functional. Summed up: as §3

As a reminder, the LD50 is the dose at which mortality reaches 50%.

For `Fc1ccc2c(c1)CCC1C2N=C2SCCN21` (trans isomer), the Increase in footpad thickness in [1] and in [3] was 0.44 mm throughout. Moreover, the PFC in series [2] came to 1620; in series [4] it was 1970.
On to `Clc1ccc2c(c1)CCC1C2N=C2SCCN21` (trans isomer), for which the PFC is reported as 1530 in series [5] and 790 in series [8]. Further, the figures for the Increase in footpad thickness in series [6] and in [7] were 0.46 mm and 0.5 mm, respectively.
For `c1ccc2c(c1)CCC1C2N=C2SCCN21` (trans isomer), the PFC in series [9] was determined as 1100; in series [12], 1500. Further, the Increase in footpad thickness is 0.42 mm in series [10] and 0.57 mm in series [14]. Also, the LD50 came to 67 mg/kg in series [11] and 320 mg/kg in series [13].
In the case of `Brc1ccc2c(c1)C1N=C3SCCN3C1CC2` (trans isomer), the figures for the PFC in [15] and in [17] were 920 and 740, respectively. For the same compound, the Increase in footpad thickness in series [16] was determined as 0.35 mm; in series [18] it was 0.31 mm.
For the compound `Fc1ccc2c(c1)CCC1N=C3SCCN3C21` (trans isomer), the Increase in footpad thickness in series [1] and in series [3] was 0.42 mm each time. Besides, the PFC in series [2] worked out at 2070; in [4] it was 2550.
For `Clc1ccc2c(c1)CCC1N=C3SCCN3C21` (trans isomer), the PFC in [5] is 1060; in [8] it was 820. Moreover, the Increase in footpad thickness worked out at 0.36 mm in [6] and 0.39 mm in series [7].
Regarding `c1ccc([C@H]2CN3CCSC3=N2)cc1` [LEVAMISOLE], the PFC was found to be 1200 in [19]; 1330 in series [20]; 1330 in [5]; 1380 in series [21]; 970 in series [15]; 1670 in series [8]. For the same compound, the PFC was 1850 in series [25]; 1800 in series [26]; 1390 in series [17]; 570 in [27]; 1870 in series [2]; 2820 in [4]. Besides, the values for the LD50 in series [22] and in [23] were 15 mg/kg and 136 mg/kg, respectively. The Increase in footpad thickness in series [24] worked out at 0.34 mm.
